Compound activity (PubChem BioAssay)
Rad51 HR inh: human RAD51 strand exchange inhibitors, primary screen, biochemical, fluorescence; DNA repair protein RAD51 homolog 1 (Homo sapiens), Q06609; hRad51 DNA strand exchange, fluorescence dequenching; inhibition, % at 10 µM; actives 0.085% (n = 200,000); AID 1385, 2008;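 active = inhibition above 40% at the single screening dose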
Target sequence (Q06609 whole entry, looked up): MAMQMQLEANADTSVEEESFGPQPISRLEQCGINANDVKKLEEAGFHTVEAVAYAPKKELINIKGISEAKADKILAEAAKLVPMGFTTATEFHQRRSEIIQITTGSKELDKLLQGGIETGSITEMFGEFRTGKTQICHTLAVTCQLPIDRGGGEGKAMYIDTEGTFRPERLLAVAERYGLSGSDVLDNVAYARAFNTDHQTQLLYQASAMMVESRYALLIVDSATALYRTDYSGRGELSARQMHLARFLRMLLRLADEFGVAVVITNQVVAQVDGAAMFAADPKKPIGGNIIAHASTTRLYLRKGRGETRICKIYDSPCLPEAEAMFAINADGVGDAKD
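System: human Rad51 nucleoprotein filaments preassembled on unlabelled ssDNA. Reagent: labelled 47-mer dsDNA for strand exchange. Schedule: 30-min compound preincubation and 15-min exchange, both room temperature. Measured by: FRET fluorescence dequenching, excitation 485 nm, emission 520 nm. Read-out: Fluorescence-based percent inhibition, control- and blank-normalised. Benchmarks: plate controls and plate blanks.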
Efa HMGR inh: inhibitors of E. faecalis class II HMGR, primary screen, biochemical, Enterococcus faecalis; inhibition, % at 10 µM; actives 0.41% (n = 190,000); purified E. faecalis HMGR, NADPH absorbance 340 nm kinetic;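 active = inhibition above a set limit, the median over all tested compounds plus 3 SD, cut at about 9.5% in these data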;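 also: enzyme runs in reverse so mevalonate oxidation gives rising NADPH absorbance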
PERK inh: block of dimerizer-induced PERK translation repression, primary screen, PERK inhibitor project, CHO PERK-DD cells, SEAP luminescence, HTS; Eukaryotic translation initiation factor 2-alpha kinase 3 (Homo sapiens), Q9NZJ5; CHO PERK-DD fusion, SEAP luminescence translation reporter; inhibition, % at 5.6 µM; actives 0.17% (n = 220,000);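 active = inhibition above the mean inhibition of all tested compounds plus 3 SD, set separately per screening campaign, cut at about 2.9% in these data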;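 also: PERK kinase domain activated by AP20187 dimerizer at 100 nM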
Furin inhibitor: human furin inhibitors, primary screen, biochemical, fluorescence intensity; P09958; purified furin, fluorogenic substrate cleavage; inhibition, % at 20 µM or 30 µM; actives 0.061% (n = 220,000); AID 463115, 2010; in the data active = inhibition above about 25%
ABCB1 inh: ABCB1 efflux pump inhibitors, primary screen, cell-based, multiplex, flow cytometry, ABCG2 counter-screen; CCRF-Adr cells, JC-1 efflux; inhibition, % at 6.6 µM; ATP-dependent translocase ABCB1 (Homo sapiens), P08183; AID 1326, 2008; actives 0.067% (n = 190,000); in the data active = inhibition above about 40%;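 also: higher value means more JC-1 retained so stronger ABCB1 efflux block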
ABCG2 block: ABCG2 efflux pump inhibitors, primary screen, multiplex with ABCB1, IgMXP3 cells, flow cytometry. JC-1 efflux. inhibition, % at 6.6 µM. actives 0.1% (n = 190,000);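 active = inhibition above 80%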
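Measure – % inhibition of efflux relative to nicardipine and DMSO · Test system – ABCG2 IgMXP3 and barcoded ABCB1 CCRF-Adr cell mix · Control set – nicardipine as high control, DMSO as low control · Compound – one concentration, 6.6 µM final · Signal – flow cytometry of retained JC-1 fluorescence · Timing – 10 min exposure at 25 °C with rotation, no wash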
Large screens that a line does not name were inactive. Sampled rows, rich in hits. Any-hit rate of the full collection: about 0.77%.

CC1=C(C(N)=O)S(=O)(=O)c2ccccc21	PERK inh 3.1 (no result: Efa HMGR inh, ABCB1 inh, ABCG2 block)
Cc1ccc(NC(=O)CCc2ccc(S(=O)(=O)N3CCOCC3)cc2)c(C)c1	Efa HMGR inh 15
C=CCC1(/C=N/O)CCOC(C)(C)C1 (stereo not given)	none (no result: Rad51 HR inh, Efa HMGR inh, ABCB1 inh, ABCG2 block)
CCN(CC)CCCOc1nc(C)nc2c1oc1ccccc12	none
CN(C)S(=O)(=O)c1cc(C(=O)OCCn2cnc3c2c(=O)n(C)c(=O)n3C)ccc1Cl	none
O=C(O)CSc1nnc(-c2cccc(S(=O)(=O)N3CCOCC3)c2)n1-c1cccc(Cl)c1	none (no result: Efa HMGR inh, ABCB1 inh, ABCG2 block)
CC(C)N(C(C)C)S(=O)(=O)c1ccc(NN)nc1	Rad51 HR inh 43 (no result: Efa HMGR inh, ABCB1 inh, ABCG2 block)
COc1ccccc1NC(=O)CSc1nnc(CCC(=O)Nc2ccccc2F)n1C	PERK inh 3.9 (no result: Efa HMGR inh, ABCB1 inh, ABCG2 block)
COc1cc(C(=O)O)c2c(c1C)OC(=O)c1c(C)cc(O)c(C=O)c1O2	Rad51 HR inh 61 (no result: Efa HMGR inh, PERK inh, Furin inhibitor, ABCB1 inh, ABCG2 block)
CCOc1ccc(/C(O)=C2/C(=O)C(=O)N(CC3CCCO3)C2c2ccc(C)o2)cc1 (stereo not given)	none
O=C(CN1CCC(NC(=O)Nc2ccccc2-c2ccccc2)CC1)NCc1ccco1	none
CC(C)=NNC1=NC(C)(C)Cc2ccccc21	none (no result: Efa HMGR inh, ABCB1 inh, ABCG2 block)
Cc1cc(C)c(NC(=O)CO/N=C2\CCCc3nonc32)c(C)c1	none
CCCCCC(=O)N(CN1C(=O)CCC1=O)c1ccccc1	Furin inhibitor 31.5
CCOC(=O)C1CCCN(c2cc(=O)n(Cc3ccc(F)cc3)c(=O)[nH]2)C1 (stereo not given)	none
S=C(NCCCN1CCOCC1)NC1CC1	none (no result: Rad51 HR inh)
O=C1OCC2OC(O)C(O)C(O)C2OC(=O)c2cc(O)c(O)c(O)c2-c2c(O)c(O)c3oc(=O)c4c(c(O)c(O)c5oc(=O)c2c3c54)-c2c1cc(O)c(O)c2O (stereo not given)	Rad51 HR inh 68.0 (no result: Efa HMGR inh, PERK inh, ABCB1 inh, ABCG2 block)
Cc1cc(C(=O)O)ccc1-n1c(C)ccc1C	PERK inh 3.3 (no result: Rad51 HR inh)
O=C(CSc1nc(C2CC2)nc2ccccc12)N1c2ccccc2Sc2ccccc21	none (no result: Rad51 HR inh)
O=C(Oc1ccccc1)c1cccnc1Oc1ccccc1	none (no result: Efa HMGR inh, ABCB1 inh, ABCG2 block)
Cc1csc2c(=O)sc(NC(=O)c3ccc(F)cc3Cl)nc12	none (no result: Efa HMGR inh, ABCB1 inh, ABCG2 block)
O=C(O)CC/C(=N/NC(=O)c1cccs1)c1ccccc1	none (no result: Rad51 HR inh)
C[n+]1cccc2c(Br)ccc([O-])c21	none (no result: Efa HMGR inh, ABCB1 inh, ABCG2 block)
CCOc1cc(N2CCOCC2)c(OCC)cc1NC(=O)c1ccc(OC(C)C)cc1	none
COc1ccc2c(c1O)-c1ccccc1CCN(C)C2	none
CCSC1=NSC2=NC(=O)/C(=C\c3coc4ccccc4c3=O)C(=N)N12	ABCG2 block active
O=C(CCn1c(=O)[nH]c2ccsc2c1=O)Nc1ccc(F)c(F)c1	none
CCCC1=NN(c2ccc([N+](=O)[O-])cc2)C(=O)/C1=C/N(C)C	none
O/N=C/c1ccc2cccc(O)c2n1	PERK inh 3.7 (no result: Efa HMGR inh, ABCB1 inh, ABCG2 block)
COc1cccc(/C=N/NC(=O)C(=O)N2CCCC2)c1O	none
NC(=O)Cn1nnc(-c2ccc(C(F)(F)F)cc2)n1	Furin inhibitor 26.2
Cc1ccc(S(=O)(=O)NCCC(=O)OCC(=O)NC(=O)c2cccn2C)cc1	none (no result: Efa HMGR inh, ABCB1 inh, ABCG2 block)
O=C1CC(=O)N(Cc2ccco2)C(=S)N1	Efa HMGR inh 21
[O-][n+]1cccc2c(Br)cc(Br)c(O)c21	Efa HMGR inh 9.9
Cc1c(O)ccc2c3c(c(=O)oc12)CCCC3	PERK inh 3.7
O=C(CCn1c(=O)sc2ccccc21)NCc1cccs1	none
CCOC(=O)C1(Cc2ccc(OC)cc2)CCN(C(=O)[C@@H]2CCCN2C(C)=O)CC1	none (no result: Rad51 HR inh, Efa HMGR inh, ABCB1 inh, ABCG2 block)
Cc1ccccc1NC(=S)N(CCN1CCCCCC1)Cc1cccs1	Efa HMGR inh 10
CC(/C=C/c1ccco1)=N\NC(=O)CNc1cccc(C)c1	none (no result: Rad51 HR inh)
NC(=O)c1ncc(C(F)(F)F)cc1Oc1ccc(C(F)(F)F)cc1	none
O=C(Cc1ccc(Cl)cc1)NCCS(=O)c1ccc(Cl)cc1 (stereo not given)	Rad51 HR inh 130
O=C1CC(N2CCOCC2)C(=O)N1CCN1C(=O)CC(N2CCOCC2)C1=O (stereo not given)	none
CCN(CC)c1ccc(-c2n[nH]c(=S)n2-c2ccccc2C)cc1	Efa HMGR inh 14
CSc1ncccc1C(=O)Nc1ccc(OC(F)(F)F)cc1	none
CCCCCNC(=O)CSC1=N/C(=C\c2ccc(Cl)c(Cl)c2)C(=O)N1CC	PERK inh 3.0
COC(=O)Cc1ccc(NC(=S)NNC(=O)C2CC2)cc1	PERK inh 3.6 (no result: Rad51 HR inh, Efa HMGR inh, ABCB1 inh, ABCG2 block)
Cc1occc1-c1nnc(SCC(=O)N2CCCCC2)o1	Efa HMGR inh 13
COc1cc2c(cc1OC)CN(C(C)C(=O)N1CCc3ccccc31)CC2 (stereo not given)	Efa HMGR inh 19
O=C(Cn1cc(C(=O)C(F)(F)F)c2ccccc21)N1CCOCC1	Efa HMGR inh 14
Cc1cc(C)c(S(=O)(=O)c2ccccc2)c(OC(=O)c2c(F)cccc2F)n1	Efa HMGR inh 13.5
CCCNC(=O)CSC1=N/C(=C/c2ccc(F)cc2)C(=O)N1CC	none
O=c1oc2cc(O)ccc2c2ccccc12	none
NC1=NC(=O)S/C1=C\c1ccc(F)cc1	Efa HMGR inh 24
CCOC(=O)C(C(=O)NCC1CCCO1)C1CCCCC1 (stereo not given)	Furin inhibitor 28
O/N=C/c1ccc2ccccc2n1	none (no result: Efa HMGR inh, ABCB1 inh, ABCG2 block)
CCOC(=O)C1CCCN(c2cc(=O)n(-c3ccccc3Cl)c(=O)[nH]2)C1 (stereo not given)	PERK inh 3.3
CCOC(=O)N1CCN(C(=O)Cn2ncc3ccccc32)CC1	none
Nc1ccccc1C(=O)N1CCCC1	PERK inh 3.1 (no result: Rad51 HR inh)
COc1cc(NC(=S)N2CCN(C(=O)C3CCCO3)CC2)c(OC)cc1Cl (stereo not given)	none
Cc1ccc(NC(=O)C(=S)NCc2ccco2)cc1	none
C#Cc1ccc([C@@H]2C=C(C(=O)N3CCOCC3)O[C@H](OCC)[C@H]2CCCO)cc1	none
O=C(C1c2ccccc2C(=O)N2CCc3ccccc3C12)N1CCN(Cc2ccccc2)CC1 (stereo not given)	Efa HMGR inh 49
